High-throughput results deposited in PubChem BioAssay by several laboratories.
Compounds with a hit are over-represented: about 4.7% of the library has one in this group of screens.
Jurkat NFkB inh: lowers PMA/ionomycin-induced NF-kB signal in Jurkat cells; PMA/ionomycin-induced NF-kB luciferase reporter, luminescence; inhibition, % at 4 µM; 330,000 compounds, 0.53% hits; AID 435003; in the data active means inhibition above about 50%
Mdm2-MdmX inh: inhibitors of human Mdm2/MdmX interaction. O15151+Q00987. SaOS-2 split-luciferase Mdm2/MdmX complementation, luminescence. inhibition, % at 8 µM. 330,000 compounds, 3% hits;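 active means inhibition of at least 50% at 8 µM in the primary screen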
697 NFkB inh: inhibitors of the PMA/ionomycin-induced NF-kB reporter in 697 B cells; 330,000 compounds, 0.33% hits; 697 B-cell NF-kB luciferase reporter, 16 h; inhibition, % at 4 µM; in the data active means inhibition above about 35%
aSyn UTR inh: MLPCN primary screen, SNCA 5' untranslated region; alpha-synuclein 5'UTR reporter, inhibitor activity; inhibition, % (tested at 7.5 µM); 300,000 compounds, 0.82% hits; in the data active means inhibition above about 60%;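 further: H4 neuroglioblastoma cells stably carrying SNCA 5'UTR luciferase fusion; 0% = DMSO wells and 100% = positive control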
VIM-2 inh: blocks Pseudomonas aeruginosa VIM-2 metallo-beta-lactamase | AID 1527 | purified VIM-2, nitrocefin hydrolysis, epi-absorbance fluorescence | 290,000 compounds, 0.89% hits | inhibition, % at 5.6 µM;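 active means inhibition above the mean of all tested compounds plus 3 SD, cutoff set per screening run, cut at about 7.5% in these data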;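 further: red hydrolysis product quenches plate fluorescence so inhibitors raise well fluorescence; 0% = enzyme with DMSO and 100% = DMSO without enzyme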
IMP-1 inh-1: inhibitors of Pseudomonas aeruginosa IMP-1 metallo-beta-lactamase; inhibition, % at 5.6 µM; purified IMP-1, nitrocefin hydrolysis, epi-absorbance fluorescence; AID 1556; 290,000 compounds, 0.45% hits;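 active means inhibition above the mean plus 3 SD of all compounds in the same screening run, cut at about 4.5% in these data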;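 further: 0% = IMP-1 with DMSO and 100% = DMSO wells lacking enzyme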
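System: purified IMP-1 / Input: IMP-1 dispensed at 0.2 nM / Medium: 50 mM HEPES pH 7.1, 50 µM ZnSO4, 0.05% Brij 35 / Timing: 15 min enzyme–compound preincubation, then 25 min nitrocefin reaction, 25 °C / Technique: plate fluorescence quenching by hydrolysis product, ex 480/em 530 nm / Repeats: singlicate testing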
IMP-1 inh-2: blocks IMP-1 metallo-beta-lactamase in VIM-2 selectivity screen. purified IMP-1, nitrocefin hydrolysis, epi-absorbance fluorescence. 1,300 tested, under 10 active. inhibition, % at 5.6 µM. AID 1856. shares compounds with VIM-2 inh; call rule not given here;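 further: 0% = enzyme with vehicle and 100% = vehicle without enzyme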
VIM-2 FRET inh: VIM-2 FRET inhibition, artifact counter-screen; purified VIM-2, CCF2 FRET substrate hydrolysis; inhibition, % at 5.6 µM; shares compounds with VIM-2 inh; AID 1857; 1,300 compounds, 23% hits;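 active means inhibition above the mean of all tested compounds plus 3 SD, cut at about 19% in these data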;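 further: 0% = VIM-2 plus DMSO and 100% = no enzyme wells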
TEM-1 counter: blocks E. coli TEM-1 beta-lactamase in VIM-2 selectivity screen; 1,300 compounds, 3% hits; Purified TEM-1, nitrocefin hydrolysis, epi-absorbance fluorescence; shares compounds with VIM-2 inh; AID 1866; inhibition, % at 5.6 µM;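 active means inhibition above that campaign's mean inhibition plus 3 SD, cut at about 0.46% in these data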;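 further: 0% = TEM-1 with DMSO and 100% = TEM-1 with 100 µM potassium clavulanate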
Target sequence (P62593 whole entry, looked up): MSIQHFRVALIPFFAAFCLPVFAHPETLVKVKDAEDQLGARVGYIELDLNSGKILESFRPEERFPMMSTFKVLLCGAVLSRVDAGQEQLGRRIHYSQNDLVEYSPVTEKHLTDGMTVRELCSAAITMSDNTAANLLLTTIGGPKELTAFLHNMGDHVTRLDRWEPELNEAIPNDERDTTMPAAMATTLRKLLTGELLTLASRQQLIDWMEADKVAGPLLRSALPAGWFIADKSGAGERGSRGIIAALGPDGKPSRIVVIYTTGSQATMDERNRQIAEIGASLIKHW
VIM-2 inh conf: confirmation of P. aeruginosa VIM-2 metallo-beta-lactamase inhibitors; 1,300 compounds, 96% hits; purified VIM-2, nitrocefin hydrolysis, epi-absorbance; AID 2187; inhibition, % at 5.6 µM; shares compounds with VIM-2 inh;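 active means inhibition of the VIM-2 beta-lactamase enzyme above about 11% from the earlier first-round screen, limit read from the data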;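 further: 0% = VIM-2 with DMSO and 100% = buffer wells without enzyme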
An asterisk follows results filed as active; nt = not tested or not shown.

SMILES | Jurkat NFkB inh | Mdm2-MdmX inh | 697 NFkB inh | aSyn UTR inh | VIM-2 inh | IMP-1 inh-1 | others
CCC1(OC(=O)CN)C(=O)OCc2c1cc1n(c2=O)Cc2cc3ccccc3nc2-1 (configuration not stated) | nt | nt | nt | 103* | 1 | -2
O=P(O)(O)Oc1ccccc1P(=O)(c1ccccc1)c1ccccc1 | -4 | 19 | 9 | 2 | 17* | -3 | IMP-1 inh-2=-3;VIM-2 FRET inh=23*;TEM-1 counter=-4;VIM-2 inh conf=21*
CC(C)N1C(=O)/C(=C/C=C/c2ccco2)C(=O)N(Cc2ccco2)C1=O | 8 | 28 | 10 | -31 | -1 | -1
CC(=O)c1ccc2c(c1)C1C(Cl)C(Sc3ccccc3[N+](=O)[O-])CC1C(C(=O)O)N2 (configuration not stated) | nt | nt | nt | nt | -3 | -2
CCOc1ccc2nc(N=Nc3c(O)[nH]c(=S)[nH]c3=O)sc2c1 | -15 | 25 | -47 | 19 | -7 | -12
CC(C)[C@H]1C(=O)O[C@@H]2CCN3CC=C(COC(=O)[C@](C)(O)[C@]1(C)O)[C@H]23 | -3 | 10 | 11 | -1 | 2 | -2
CCn1c(O)c(C(=O)CC2NCCc3ccccc32)c(=O)n(CC)c1=S (configuration not stated) | -5 | -10 | 6 | nt | 0 | 9.6*
Cc1c(C)c2ccc(OCC(=O)N3CCN(Cc4ccccc4)CC3)cc2oc1=O | 0 | -17 | 13 | nt | nt | nt
O=Cc1cn(Cc2cccc([N+](=O)[O-])c2)c2ccccc12 | 20 | 8 | -57 | 94* | 1 | 0
CCCn1ncc(CN2CCCC(C(=O)c3cccc(OC)c3)C2)c1C (configuration not stated) | -18 | 8 | 10 | -7 | 2 | -3
Cc1ccc(S(=O)(=O)N[C@@H](CCCCN)C(=O)CCl)cc1 | -5 | -1 | -4 | -4 | nt | nt
COCCCN1CCN(c2nnc3n2-c2sc(Br)cc2C(c2ccccc2Cl)=NC3)CC1 | -21 | 5 | 25 | -2 | -4 | 8.3*
CN(C)c1ccc(NC(=O)CN2C(=O)CN=C(c3ccccc3)c3cc(Cl)ccc32)cc1 | -21 | 8 | -4 | 23 | -2 | 4.5*
CCN1C(=O)C(=C/C=C/c2ccco2)C(=O)N(CC)C1=S | 2 | -3 | -8 | -1 | -4 | 5.8*
COC1CC(OC2CCC3(C)C(CCC4C3CCC3(C)C(C5=CC(=O)OC5)C(OC(C)=O)CC43O)C2)OC(C)C1OC1OC(COC2OC(CO)C(O)C(O)C2O)C(O)C(O)C1O (configuration not stated) | nt | nt | nt | 115* | nt | nt
C=CCn1c(O)c(/C=N/NC(=O)CCCC)c(=O)[nH]c1=S | 3 | -14 | 15 | -7 | -4 | -6
COc1ccc(/C=C2/C(=O)NC(=S)N(C3CC3)C2=O)cc1CN1C(=O)c2ccccc2C1=O | nt | nt | nt | nt | 0 | 0
CC[C@@]1(O)C(=O)OCc2c1cc1n(c2=O)Cc2cc3ccccc3nc2-1 | nt | nt | nt | 116* | -1 | -4
O=C(O)c1cccc2c1NC(C(=O)O)C1CC(Sc3ccccc3[N+](=O)[O-])C(Cl)C21 (configuration not stated) | nt | nt | nt | nt | 2 | 5.2*
Cn1c(=O)cc(OCC(=O)N2CCN(C3CCCCC3)CC2)c2ccccc21 | 1 | 16 | 17 | -39 | -2 | -3
CCOc1ccc(C(C)=O)cc1Cn1ccsc1=N | nt | nt | nt | 1 | -1 | 0
Cc1cc(OCC(=O)NCc2cccnc2)c2c3c(c(=O)oc2c1)CCCC3 | 2 | -13 | 21 | 9 | 33* | -3 | IMP-1 inh-2=-3;VIM-2 FRET inh=-2;TEM-1 counter=-9;VIM-2 inh conf=40*
CCN(CC)C(=O)c1ccc(NC(=O)COc2ccc(-c3nn(C)c(=O)c4ccccc34)cc2)cc1 | 2 | 40 | -3 | 4 | 9.0* | -2
COC(=O)C1=C(c2cc3ccccc3o2)C[C@@H]2CC[C@H]1N2C(=O)N1CCCCC1 | 43 | 46 | -10 | 66* | nt | nt
O=C1C2CCCN2C(c2ccccc2)N1c1ccccn1 (configuration not stated) | -8 | -3 | 4 | -11 | 0 | -7
SMILES | Jurkat NFkB inh | Mdm2-MdmX inh | 697 NFkB inh | aSyn UTR inh | VIM-2 inh | IMP-1 inh-1 | others
Cc1cccc(Cn2cc(C=O)c3ccccc32)c1 | -3 | 32 | 3 | 68* | -3 | -4
Cc1ccc(NC(=O)CN2C(=O)CN=C(c3ccccc3)c3cc(Cl)ccc32)cc1 | 14 | 42 | 0 | 17 | -2 | -2
C[C@]12CCC3C(CC[C@H]4C[C@@H](O)CC[C@]34C)C1C[C@@H](N)[C@@H]2O (some centres not stated) | -3 | 16 | 11 | nt | nt | nt
O=C1NC(=S)N(Cc2ccco2)C(=O)/C1=C\c1cccs1 | nt | nt | nt | nt | 2 | 5.1*
Cc1cccc(N2C(=O)NC(=O)/C(=C\c3cnc(-c4ccccc4)nc3)C2=O)c1 | -1 | 13 | 21 | -27 | 0 | -3
CCN(CC)c1ccc(/C=C/[N+](=O)[O-])cc1 | 1 | 39 | 15 | -47 | 3 | 6.5*
O=C(CCC(=O)N1C[C@H]2C[C@@H](C1)c1cccc(=O)n1C2)NCc1ccc(F)cc1 | 5 | 18 | 7 | nt | nt | nt
NC(=S)c1cn(C2OC(CO)C(O)C2O)c2ncnc(N)c12 (configuration not stated) | nt | nt | nt | 105* | 0 | 12*
Cc1cc(OCC(=O)NCC(O)c2ccccc2)c2c3c(c(=O)oc2c1)CCCC3 (configuration not stated) | -4 | -17 | 29 | 13 | 2 | -4
CCCOc1ccccc1C1SCC(=O)Nc2c1c(=O)[nH]n2C(C)CCC (configuration not stated) | 0 | -18 | -26 | -5 | 8.7* | -2
CN1CCC(N(C)c2nc(-c3ccccc3)nc3ccccc23)CC1 | -25 | 14 | 9 | -25 | 21* | -6 | IMP-1 inh-2=-1;VIM-2 FRET inh=-3;TEM-1 counter=-4;VIM-2 inh conf=33*
CCC1=Nc2cc(C(=O)N3CCC4(CC3)OCCO4)ccc2Sc2ccc(Br)cc21 | 3 | 4 | -30 | 8 | 3 | 1
CCC(COC(=O)c1cc(OC)c(OC)c(OC)c1)(c1ccccc1)N(C)C (configuration not stated) | -13 | -5 | -19 | -14 | -6 | 41*
O=C(CCN1C(=O)COc2ccccc21)N1CCC2(CC1)OCCO2 | -17 | 5 | -6 | -11 | -4 | -3
CCC(=O)c1cc(F)c(N2CCN(CC)CC2)cc1C | -21 | -16 | -5 | -7 | 0 | -2
